According to ChEMBL document CHEMBL3407337, “Molecular design, synthesis and biological research of novel pyridyl acridones as potent DNA-binding and apoptosis-inducing agents” (Eur J Med Chem, 2015):
Activity calls are given as the source filed them. No cut-off for these calls is given here.

Tests used:
K562 [1] = experiment: Induction of apoptosis in human K562 cells assessed as early apoptotic cells at 1 uM after 48 hrs by annexin V/PI staining based flow cytometry (reference value: 3.89 %); assay type: functional
NCI-H520 = experiment: Antiproliferative activity against human NCI-H520 cells after 48 hrs by MTT assay; assay type: functional, cell-based; details: NCI-H520, 48 h
Method in brief: (§1)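 Adherent lines seeded at 6×10^3 cells/well and allowed 12 h attachment. Media: NCI-H520 and HeLa RPMI-1640; HepG2, MCF-7, CNE-2, A375, A172 and U118-MG DMEM; U251 MEM-EBSS; all with 10% FBS, 37 °C, 5% CO2. Dosed 48 h at final 50, 25, 10, 1 and 0.1 μM. MTT 4 h, formazan dissolved in DMSO, A490. IC50 from the dose series.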

K562 [2] = experiment: Induction of apoptosis in human K562 cells assessed as late apoptotic cells at 2.5 uM after 48 hrs by annexin V/PI staining based flow cytometry (reference value: 0.26 %); assay type: functional
K562 [3] = experiment: Induction of apoptosis in human K562 cells assessed as cleavage of caspase-3 at 1 uM after 36 hrs by Western blot analysis; assay type: functional, cell-based
Method in brief: (§2)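 K562 cells in 6 cm dishes treated 36 h at various concentrations. Cells lysed on ice for 0.5 h and spun at 20,000 g. Protein measured by BCA. Lysates run on 12% SDS-PAGE and transferred to PVDF. Membranes blocked in 5% milk and probed overnight at 4 °C with primary antibody against cleaved caspase-9, -7, -3, cleaved PARP or Bcl-XL.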

K562 [4] = experiment: Induction of apoptosis in human K562 cells assessed as early apoptotic cells at 0.05 uM after 48 hrs by annexin V/PI staining based flow cytometry (reference value: 3.89 %); assay type: functional
K562 [5] = experiment: Induction of apoptosis in human K562 cells assessed as cleavage of caspase-9 at 1 uM after 36 hrs by Western blot analysis; assay type: functional, cell-based; method in brief: as §2
[6] = biological target: T1, DNA topoisomerase 1 (Homo sapiens) (UniProt P11387); experiment: Inhibition of recombinant human Topo1-mediated relation of supercoiled pBR322 DNA at 50 uM after 30 mins by agarose gel electrophoresis
T1 sequence (whole entry): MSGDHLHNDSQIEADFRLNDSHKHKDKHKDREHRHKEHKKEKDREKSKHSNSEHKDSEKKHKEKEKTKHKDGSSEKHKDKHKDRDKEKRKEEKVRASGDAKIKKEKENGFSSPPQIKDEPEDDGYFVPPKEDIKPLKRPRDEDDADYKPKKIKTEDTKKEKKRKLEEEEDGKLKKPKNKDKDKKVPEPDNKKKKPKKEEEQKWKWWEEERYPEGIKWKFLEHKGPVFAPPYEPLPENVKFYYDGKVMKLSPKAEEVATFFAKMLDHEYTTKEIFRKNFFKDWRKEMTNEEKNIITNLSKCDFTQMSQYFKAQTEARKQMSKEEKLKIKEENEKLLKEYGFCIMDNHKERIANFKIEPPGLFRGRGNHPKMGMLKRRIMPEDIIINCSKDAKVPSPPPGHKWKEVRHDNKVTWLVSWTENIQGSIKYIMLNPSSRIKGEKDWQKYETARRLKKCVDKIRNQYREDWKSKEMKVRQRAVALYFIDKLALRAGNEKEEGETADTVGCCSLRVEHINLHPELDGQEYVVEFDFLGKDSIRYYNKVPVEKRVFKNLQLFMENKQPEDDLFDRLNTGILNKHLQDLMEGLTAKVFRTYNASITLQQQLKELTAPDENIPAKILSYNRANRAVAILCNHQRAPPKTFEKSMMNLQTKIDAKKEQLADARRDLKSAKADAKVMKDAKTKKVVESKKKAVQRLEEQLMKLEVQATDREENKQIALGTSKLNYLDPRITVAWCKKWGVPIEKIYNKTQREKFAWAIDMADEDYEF
Method in brief: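 pBR322 at 100 ng with 1.0 unit recombinant human topo I. Incubated 30 min at 37 °C in 35 mM Tris-HCl pH 8.0, 5 mM MgCl2, 72 mM KCl, 0.01% BSA, 2 mM spermidine and 5 mM DTT. Run on 1% agarose in TAE at 100 V for 25 min. EB-stained gel viewed under UV.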

Calf thymus DNA [7] = experiment: Binding affinity to calf thymus DNA at 10 uM after 5 mins by UV-vis spectroscopy; assay type: nucleic-acid assay; details: Bos taurus
Method in brief: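 Compound in 5 mM Tris-HCl, 50 mM NaCl, pH 7.2, titrated with ct DNA at 0–30 μM (bp). Incubated 5 min before reading. Absorbance at 425 nm followed. Kb taken as slope/intercept of [DNA]/(εa−εf) versus [DNA]. ct DNA quantified with ε260 6600 M⁻¹cm⁻¹.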

A-375 = experiment: Antiproliferative activity against human A375 cells after 48 hrs by MTT assay; assay type: functional, cell-based; details: A-375, 48 h; method in brief: as §1
K562 [8] = experiment: Induction of apoptosis in human K562 cells assessed as early apoptotic cells at 0.25 uM after 48 hrs by annexin V/PI staining based flow cytometry (reference value: 3.89 %); assay type: functional
K562 [9] = experiment: Antiproliferative activity against human K562 cells after 48 hrs by MTT assay; assay type: functional, cell-based; details: K562, 48 h
Method in brief: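 K562 suspension cells in RPMI-1640 with 10% FBS, 37 °C, 5% CO2. Seeded at 1.5×10^4 cells/well, exposed 48 h to final 50, 25, 10, 1 and 0.1 μM. MTT (5 mg/mL) added for 4 h at 37 °C. IC50 from the dose series.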

K562 [10] = experiment: Induction of apoptosis in human K562 cells assessed as late apoptotic cells at 1 uM after 48 hrs by annexin V/PI staining based flow cytometry (reference value: 0.26 %); assay type: functional
K562 [11] = experiment: Induction of apoptosis in human K562 cells assessed as late apoptotic cells at 0.05 uM after 48 hrs by annexin V/PI staining based flow cytometry (reference value: 0.26 %); assay type: functional
K562 [12] = experiment: Induction of apoptosis in human K562 cells assessed as cleavage of PARP at 1 uM after 36 hrs by Western blot analysis; assay type: functional, cell-based; method in brief: as §2
Bos taurus = organism: Bos taurus; experiment: Displacement of ethidium bromide from calf thymus DNA assessed as quenching constant up to 30 uM after 5 mins by competitive binding fluorescence method
Method in brief: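 EB final 10 μM with ct DNA 40 μM in Tris-HCl/50 mM NaCl, pH 7.2. Compound added at final 0, 5, 10, 20 and 30 μM. Incubated 5 min, excitation 366 nm, emission near 600 nm. Quenching constant from the Stern–Volmer fit F0/F = 1 + K[Q].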

Calf thymus DNA [13] = experiment: Binding affinity to calf thymus DNA at 10 uM after 5 mins by fluorescence emmission spectroscopic method; assay type: nucleic-acid assay; details: Bos taurus
Method in brief: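 Compound at final 10 μM in 5 mM Tris-HCl, 50 mM NaCl, pH 7.2. ct DNA added to final 0–100 μM. Incubated 5 min. Emission recorded with excitation 425 nm. F/F0 plotted against [DNA]/[compound].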

K562 [14] = experiment: Induction of apoptosis in human K562 cells assessed as late apoptotic cells at 0.25 uM after 48 hrs by annexin V/PI staining based flow cytometry (reference value: 0.26 %); assay type: functional
[15] = Antiproliferative activity against human A172 cells after 48 hrs by MTT assay; assay type: functional, cell-based; details: A 172, 48 h; method in brief: as §1

- IC50 (NCI-H520): 1030 nM
- inhibition [6]: Active
- Kb (Calf thymus DNA [7]): 5.1 ×10⁴ /M
- IC50 (A-375): 160 nM
- IC50 (K562 [9]): 460 nM
- Kq (Bos taurus): 1 ×10⁴ /M
- Activity (Calf thymus DNA [13]): Active
SMILES: Cc1cccc2c(=O)c3c(NCc4ccncc4)ccc(C(=O)NCCN(C)C)c3[nH]c12
- Activity (K562 [1]): 27.06%
- Activity (K562 [2]): 20.24%
- Activity (K562 [3]): Active
- Activity (K562 [4]): 8.98%
- Activity (K562 [5]): Active
- Activity (K562 [8]): 15.64%
- Activity (K562 [10]): 7.54%
- Activity (K562 [11]): 0.49%
- Activity (K562 [12]): Active
- Activity (K562 [14]): 1.08%
- IC50 [15]: 2200 nM
